Screens (PubChem BioAssay)
EBI2 block: EBI2 receptor antagonists, beta-arrestin recruitment, primary screen, cell-based, luminescence, 7a,25-OHC stimulation, uHTS; inhibition, % at 5 µM; AID 651636, 2012; 7a,25-OHC stimulated; 0.81% of 360,000 active; in the data active = inhibition above about 38%;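 note: enzyme fragment complementation signal reports receptor beta-arrestin coupling in cells; 0% = agonist plus DMSO wells and 100% = wells without agonist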
CXCR6 block: CXCR6 receptor inhibitors, primary screen, cell-based, beta-arrestin, luminescence, CHO-K1 PathHunter, 1536-well. C-X-C chemokine receptor type 6 (Homo sapiens), O00574. inhibition, % at 20 µM. 0.36% of 360,000 active. AID 602244, 2012; in the data active = inhibition above about 34%, passing the limit was not always enough;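 note: antagonist mode with CXCL16 agonist at 10 nM final; 0% = 10 nM CXCL16 with DMSO and 100% = unstimulated wells without agonist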
APJ antagonist: antagonists of human apelin receptor APJ, primary screen, CHO-K1 cells, beta-arrestin complementation, luminescence; inhibition, % at 20 µM; AID 2521, 2010; P35414; 0.32% of 330,000 active;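 active = inhibition above about 40% at 20 µM, limit read from the data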;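 note: cells challenged with 10 nM apelin-13 agonist together with compound; plate controls were apelin-13 plus DMSO wells for no effect and DMSO wells lacking apelin-13 for full effect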
Target sequence (P35414 whole entry, looked up): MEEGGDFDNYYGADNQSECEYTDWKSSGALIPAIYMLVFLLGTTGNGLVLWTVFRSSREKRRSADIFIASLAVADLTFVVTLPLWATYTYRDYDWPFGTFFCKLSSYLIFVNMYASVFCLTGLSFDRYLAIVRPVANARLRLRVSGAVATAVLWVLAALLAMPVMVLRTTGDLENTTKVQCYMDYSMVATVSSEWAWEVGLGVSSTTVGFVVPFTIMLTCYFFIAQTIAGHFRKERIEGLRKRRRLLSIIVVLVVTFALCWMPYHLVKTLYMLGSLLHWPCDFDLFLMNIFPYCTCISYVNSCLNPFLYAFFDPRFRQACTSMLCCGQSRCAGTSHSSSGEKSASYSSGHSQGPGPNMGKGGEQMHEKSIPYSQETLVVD
CCR6 antag: CCR6 receptor antagonists, primary screen, cell-based, CHO-K1, luminescence, beta-arrestin, uHTS; CHO-K1 CCR6 PathHunter beta-arrestin, CCL20-stimulated; inhibition, % at 20 µM; AID 493098, 2011; 0.49% of 340,000 active;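 active = compounds whose inhibition of the agonist-driven luminescence signal at 20 µM reaches about 50%, limit read from the data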;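 note: cells stimulated with CCL20 at 14 nM final; plate controls were DMSO with CCL20 for no effect and DMSO without agonist for full effect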
Target sequence (P51684 whole entry, looked up): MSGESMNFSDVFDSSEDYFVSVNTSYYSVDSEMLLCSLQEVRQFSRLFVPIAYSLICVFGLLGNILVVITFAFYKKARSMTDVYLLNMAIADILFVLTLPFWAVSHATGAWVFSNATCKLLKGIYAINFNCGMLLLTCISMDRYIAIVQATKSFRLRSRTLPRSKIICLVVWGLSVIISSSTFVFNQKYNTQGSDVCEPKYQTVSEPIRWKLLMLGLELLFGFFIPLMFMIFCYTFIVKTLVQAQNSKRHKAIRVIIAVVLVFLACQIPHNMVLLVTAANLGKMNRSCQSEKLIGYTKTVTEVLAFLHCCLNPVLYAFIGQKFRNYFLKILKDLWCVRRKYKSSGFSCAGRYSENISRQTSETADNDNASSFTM
APJ agonist: agonists of human apelin receptor APJ, primary screen, CHO-K1 cells, PathHunter beta-arrestin, luminescence; P35414; 0% DMSO wells, 100% apelin; activation, % at 20 µM; 0.11% of 330,000 active; AID 2520, 2010;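 active = activation more than six SD over the plate average, tested at 20 µM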;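 note: 0% = DMSO alone and 100% = apelin-13 at 10 nM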
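Assay system – PathHunter CHO-K1 APJ (AGTRL-1) beta-arrestin reporter cells · Compound – one dose, 20 µM compound, 1% DMSO · Timing – compound 90 min 25 °C, reagent 1 h · Measured by – luminescence from split beta-galactosidase complementation, Galacton Star/Emerald II substrate · Measure – beta-arrestin recruitment to APJ as agonist activity, luminescent signal · Benchmarks – DMSO vs Apelin-13 10 nM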
APJ antag conf: APJ antagonists blocking beta-arrestin recruitment, confirmation, cell-based, luminescence, single concentration, uHTS hits | AID 2766, 2010 | inhibition, % at 20 µM | shares compounds with APJ antagonist | 66% of 950 active | antagonist mode; in the data active = inhibition above about 50%
* marks the source's active call; other numbers are inactive results; · = not tested or not shown. Most compounds without a hit are left out; they make up all but 1.5% or so of the library.

SMILES | EBI2 block | CXCR6 block | APJ antagonist | CCR6 antag | APJ agonist | APJ antag conf
CCN(CC)CCN(C(=O)c1ccc(C(=O)c2ccccc2)cc1)c1nc2ccc(OC)cc2s1 | -2.9 | 11.8 | 51.1* | 8.2 | -6.7 | 40.8
CCN(CC)CCCn1c2c(c(SCC(=O)Nc3cc(OC)cc(OC)c3)nc1=O)CCC2 | 2.9 | 8.0 | 55.1* | 1.3 | -2.7 | 18.5
CCC(C)c1ccc(N(CC(=O)NC(C)(C)C)C(=O)CNC(=O)c2cccs2)cc1 (stereo unspecified) | -14.2 | -0.9 | -2.5 | 7.8 | -3.2 | ·
CC(=O)C1=C(c2cccc([N+](=O)[O-])c2)N(C(C)=O)n2c(C)nnc2S1 | 58.0* | 18.6 | 106.8* | 69.8* | -21.2 | 153.9*
Cc1cccn2c(=O)c3cc(C(=O)N4CCCCC4C)sc3nc12 (stereo unspecified) | -0.2 | 1.2 | -9.4 | -7.1 | 0.1 | ·
COCCNC(=O)C1(C)CCN(Cc2ccc(C(C)C)cc2)C1 (stereo unspecified) | -10.9 | -2.5 | · | · | · | ·
COc1ccc(CNC(=O)CN(Cc2ccco2)C(=O)CNS(=O)(=O)c2ccc(F)cc2)cc1 | -4.1 | 12.1 | 41.1* | 8.0 | 1.1 | -32.1
CC(C)N1CCc2c(sc(NC(=O)c3cc(-c4cccs4)nc4ccccc34)c2C(N)=O)C1 | 6.3 | 17.4 | 45.7* | 62.4* | -15.0 | 65.0*
COc1ccc(CNC(=O)C2CCN(S(=O)(=O)c3ccc4c(c3)CC(C)N4C(C)=O)CC2)cc1 (stereo unspecified) | 9.3 | -5.0 | 22.3 | 4.8 | 0.5 | ·
Cc1cc(Br)c(Cl)cc1NC(=O)CN1C(=O)C2C3CC(c4ccccc4)C(C3)C2C1=O (stereo unspecified) | 2.9 | -12.0 | 55.2* | -10.2 | -1.7 | -20.4
COc1cccc2sc(Nc3nnc(-c4cccs4)o3)nc12 | 16.2 | 13.0 | 41.6* | 29.5 | -6.0 | 3.4
COc1ccc(/C=N/OCC(=O)NC(c2ccccc2)c2ccccc2)c(OC)c1 | 20.2 | -7.2 | -6.1 | 16.8 | -0.7 | ·
Cc1ccc(CCNc2ccc3ccccc3c2)cn1 | 26.9 | -9.2 | -11.8 | 10.7 | -1.2 | ·
CCOC(=O)C1=CN(c2cccc(F)c2)C=C(C(=O)OCC)C1c1cc(OC)c(O)c([N+](=O)[O-])c1 | 6.7 | 26.8 | 44.1* | 49.4 | -3.7 | 23.1
O=C(Nc1ccc(S(=O)(=O)N2CCCC2)cc1)C1CC(=O)N(c2ccccc2)C1 (stereo unspecified) | -3.9 | -4.3 | -33.8 | 14.8 | -0.1 | ·
CCOC(=O)[C@H]1[C@H]2COc3cc(OC)ccc3[C@@H]2N2C(=O)[C@@H](CO)NC(=O)[C@@]12C | · | · | 50.8* | · | -8.5 | 88.2*
COc1cc(NS(=O)(=O)c2ccc(C)cc2)c2ncccc2c1 | 75.3* | 38.1 | 71.8* | 41.4 | -18.4 | 63.2*
N#Cc1cc(N2CCCCC2)c([N+](=O)[O-])cc1C#N | 3.5 | 3.5 | -11.8 | -8.8 | -1.0 | ·
Cc1ccccc1NC(=S)NC(=O)c1cncc(Br)c1 | -16.0 | 24.6 | 24.2 | 49.7 | -5.8 | ·
Cc1ccc(C)c(N(CC(=O)NC(C)(C)C)C(=O)CCC(=O)Nc2nccs2)c1 | -9.3 | 13.7 | 6.4 | 7.1 | -2.2 | ·
C[C@@H]1CN([C@H](C)CO)C(=O)c2c(c3ccccc3n2C)-c2ccccc2CO[C@H]1CN(C)C(=O)CCC(F)(F)F | -6.2 | -2.3 | · | · | · | ·
CCOC(=O)C1CCN(c2nc(C)nc3c2oc2ccccc23)CC1 | 1.1 | 2.9 | 44.6* | 3.0 | -4.9 | 29.9
CCOc1ccc(NC(=O)CC2C(=O)N(CC)C(=S)N2CCN2CCOCC2)cc1 (stereo unspecified) | -1.4 | -9.2 | 46.3* | -11.2 | -3.2 | -6.2
CCC(=O)Nc1ccc(N2CCN(C(=O)c3cccs3)CC2)cc1 | -14.9 | -4.3 | 10.3 | -3.4 | -3.6 | ·
COc1cc2c(=O)n(Cc3ccccc3)c(=O)n(CC(=O)NCC3CCCO3)c2cc1OC (stereo unspecified) | 2.6 | -4.5 | 40.2* | 3.0 | -1.5 | 6.9
SMILES | EBI2 block | CXCR6 block | APJ antagonist | CCR6 antag | APJ agonist | APJ antag conf
CN(C)S(=O)(=O)n1cc(/C=C(\NC(=O)c2ccccc2Cl)C(=O)N2CCOCC2)c2ccccc21 | 2.4 | -0.2 | 49.7* | -7.8 | -2.3 | 23.0
CSc1cccc(N=C2C(=O)Nc3ccccc32)c1 | -0.8 | 33.8 | 44.9* | 54.4* | -10.0 | 110.5*
CCN(CC)S(=O)(=O)c1cccc(-c2nnc(SCCOc3ccccc3)o2)c1 | 34.3 | 10.1 | 9.5 | 12.8 | -7.2 | ·
O=C(N/C(=C\c1ccc(Cl)cc1)C(=O)N1CCOCC1)c1ccc([N+](=O)[O-])cc1 | -10.2 | -14.4 | -11.9 | -11.9 | 0.2 | ·
CCC(CC)C(=O)Nc1cc(C)cc(C)c1 | -6.0 | -13.4 | 10.0 | -1.8 | -2.8 | ·
NC(=S)NNC(=S)Nc1ccccc1 | -6.9 | 7.0 | 41.4* | 4.7 | -4.4 | 52.8*
COc1ccccc1CNC(=O)CSc1nc(-c2ccccc2)cn1N | 7.0 | 5.8 | 2.9 | 11.5 | -4.8 | ·
CN(C)CCCNC(=O)c1ccc(-c2nc(-c3ccc(Cl)cc3)cs2)cc1 | 21.7 | 13.7 | 51.6* | 82.4* | 0.3 | 94.4*
Cc1ccc(S(=O)(=O)Nc2ccccc2)cc1[N+](=O)[O-] | 8.4 | -1.3 | · | 15.4 | · | ·
CCNc1c(N)c(=O)oc2ccccc12 | 3.1 | -8.6 | 18.6 | 15.9 | -3.8 | ·
COc1ccc2cc(C)c3nnc(SCc4cccnc4)n3c2c1 | -3.3 | 3.4 | 40.4* | 28.6 | -5.0 | 44.1
Cc1ccc(NS(=O)(=O)c2cc([N+](=O)[O-])ccc2N/N=C/c2sc(N3CCOCC3)nc2-c2ccccc2)c(C)c1 | 5.1 | 49.4* | 67.9* | 59.6* | -8.8 | 118.5*
CCN1C(=O)/C(=C\C=C2/C=CC=CN2CC)SC1=S | -0.8 | 54.4* | 65.0* | 63.9* | -7.2 | 121.7*
C[C@H](CO)N1C[C@H](C)[C@H](CN(C)C(=O)c2ccccc2)OCc2cnnn2CCCC1=O | -5.9 | 6.8 | · | · | · | ·
CCOc1ccc(-c2c(C(=O)N/N=C/c3cccc(Br)c3)nnn2-c2nonc2N)cc1 | 18.2 | 14.9 | 44.5* | 18.0 | -3.6 | 46.9
Cc1ccc2cccc(N)c2n1 | -3.2 | -0.4 | 41.2* | 10.0 | 2.2 | 1.6
Cc1ccc(S(=O)(=O)N2CCN(C(=O)CCOc3cc(C)ccc3C)CC2)cc1 | 27.9 | -2.2 | -50.6 | 7.8 | -0.2 | ·
COc1ccc(Cl)cc1C(=O)NNC(=S)NC(=O)c1ccc(F)c(F)c1 | 4.8 | 27.8 | 40.2* | 46.9 | -5.6 | 11.6
N#Cc1cnc(Nc2nc3ccccc3o2)nc1-c1ccccc1 | 18.0 | 16.5 | 52.4* | 54.7* | -12.1 | -1.8
CC(NC(=O)/C=C/c1ccccc1)c1ccccc1 (stereo unspecified) | -2.2 | 2.6 | 6.8 | 0.0 | 1.5 | ·
